Measurements from ChEMBL document CHEMBL3864121, “Development of ebsulfur analogues as potent antibacterials against methicillin-resistant Staphylococcus aureus” (Bioorg Med Chem, 2016).
In brackets after ≈: the same amount, converted by molar mass.

Key:
Format in all cases: functional
Enterococcus faecalis [1] = test: Antibacterial activity against Enterococcus faecalis ATCC 49533 measured after overnight incubation by broth double-dilution method
In short: (§1)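 MIC by broth double-dilution in Mueller-Hinton medium. Re-testing at the time-kill inoculum used 1×10^6 CFU/mL.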

Enterococcus = test: Antibacterial activity against Vancomycin-resistant Enterococcus measured after overnight incubation by broth double-dilution method
In short: (§2)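 MIC by broth double-dilution in liquid Mueller-Hinton medium. Values are reported in µg/mL.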

Staphylococcus aureus [2] = test: Antibacterial activity against methicillin-resistant Staphylococcus aureus USA200 measured after overnight incubation by broth double-dilution method; in short: as §2
Staphylococcus aureus [3] = test: Antibacterial activity against methicillin-resistant Staphylococcus aureus USA600 measured after overnight incubation by broth double-dilution method; in short: as §2
Staphylococcus aureus [4] = test: Antibacterial activity against methicillin-resistant Staphylococcus aureus G6 measured after overnight incubation by broth double-dilution method; in short: as §2
Staphylococcus aureus [5] = test: Antibacterial activity against methicillin-resistant Staphylococcus aureus USA100 measured after overnight incubation by broth double-dilution method; in short: as §2
Staphylococcus aureus [6] = test: Antibacterial activity against methicillin-resistant Staphylococcus aureus C19 measured after overnight incubation by broth double-dilution method; in short: as §2
Listeria monocytogenes = test: Antibacterial activity against Listeria monocytogenes ATCC 19115 measured after overnight incubation by broth double-dilution method; in short: as §1
Staphylococcus aureus [7] = test: Antibacterial activity against methicillin-resistant Staphylococcus aureus 2 measured after overnight incubation by broth double-dilution method; in short: as §2
Staphylococcus aureus [8] = test: Antibacterial activity against methicillin-resistant Staphylococcus aureus C14 measured after overnight incubation by broth double-dilution method; in short: as §2
Staphylococcus aureus [9] = test: Antibacterial activity against methicillin-resistant Staphylococcus aureus NRS4 measured after overnight incubation by broth double-dilution method; in short: as §2
Staphylococcus aureus [10] = test: Antibacterial activity against methicillin-resistant Staphylococcus aureus C2 measured after overnight incubation by broth double-dilution method; in short: as §2
Staphylococcus aureus [11] = test: Antibacterial activity against methicillin-sensitive Staphylococcus aureus ATCC 29213 measured after overnight incubation by broth double-dilution method; in short: as §2
Staphylococcus aureus [12] = test: Antibacterial activity against methicillin-resistant Staphylococcus aureus C16 measured after overnight incubation by broth double-dilution method; in short: as §2
Staphylococcus aureus [13] = test: Antibacterial activity against methicillin-resistant Staphylococcus aureus S24 measured after overnight incubation by broth double-dilution method; in short: as §2
Staphylococcus aureus [14] = test: Antibacterial activity against methicillin-resistant Staphylococcus aureus C1 measured after overnight incubation by broth double-dilution method; in short: as §2
Enterococcus faecium = test: Antibacterial activity against Enterococcus faecium BM4105-RF measured after overnight incubation by broth double-dilution method; in short: as §2
Staphylococcus aureus [15] = test: Antibacterial activity against methicillin-resistant Staphylococcus aureus S17 measured after overnight incubation by broth double-dilution method; in short: as §2
Staphylococcus aureus [16] = test: Antibacterial activity against methicillin-resistant Staphylococcus aureus NRS77 measured after overnight incubation by broth double-dilution method; in short: as §2
Staphylococcus aureus [17] = test: Antibacterial activity against methicillin-resistant Staphylococcus aureus G1 measured after overnight incubation by broth double-dilution method; in short: as §2
Staphylococcus aureus [18] = test: Antibacterial activity against methicillin-resistant Staphylococcus aureus S14 measured after overnight incubation by broth double-dilution method; in short: as §2
Staphylococcus aureus [19] = test: Antibacterial activity against methicillin-resistant Staphylococcus aureus G14 measured after overnight incubation by broth double-dilution method; in short: as §2
Staphylococcus aureus [20] = test: Antibacterial activity against methicillin-resistant Staphylococcus aureus C7 measured after overnight incubation by broth double-dilution method; in short: as §2
Staphylococcus aureus [21] = test: Antibacterial activity against methicillin-resistant Staphylococcus aureus NRS51 measured after overnight incubation by broth double-dilution method; in short: as §2
Staphylococcus aureus [22] = test: Antibacterial activity against methicillin-resistant Staphylococcus aureus BRS3 measured after overnight incubation by broth double-dilution method; in short: as §2
Staphylococcus aureus [23] = test: Antibacterial activity against methicillin-resistant Staphylococcus aureus S22 measured after overnight incubation by broth double-dilution method; in short: as §2
Staphylococcus aureus [24] = test: Antibacterial activity against methicillin-sensitive Staphylococcus aureus ATCC 6538 measured after overnight incubation by broth double-dilution method; in short: as §2
Staphylococcus aureus [25] = test: Antibacterial activity against methicillin-resistant Staphylococcus aureus USA300 measured after overnight incubation by broth double-dilution method; in short: as §2
[26] = test system: Staphylococcus epidermidis; test: Antibacterial activity against Staphylococcus epidermidis ATCC 35984 measured after overnight incubation by broth double-dilution method; settings: RP62A; in short: as §1
Staphylococcus aureus [27] = test: Antibacterial activity against methicillin-sensitive Staphylococcus aureus ATCC 25923 measured after overnight incubation by broth double-dilution method; in short: as §2
Staphylococcus aureus [28] = test: Antibacterial activity against methicillin-resistant Staphylococcus aureus G12 measured after overnight incubation by broth double-dilution method; in short: as §2
Staphylococcus aureus [29] = test: Antibacterial activity against methicillin-resistant Staphylococcus aureus ATCC 33591 measured after overnight incubation by broth double-dilution method; in short: as §2
Enterococcus faecalis [30] = test: Antibacterial activity against Enterococcus faecalis ATCC 29212 measured after overnight incubation by broth double-dilution method; in short: as §1
Staphylococcus aureus [31] = test: Antibacterial activity against methicillin-resistant Staphylococcus aureus 1 measured after overnight incubation by broth double-dilution method; in short: as §2
[32] = test system: Mycolicibacterium smegmatis; test: Antibacterial activity against Mycobacterium smegmatis MC2-155 measured after overnight incubation by broth double-dilution method; settings: str. MC2 155; in short: as §2

O=c1c2ccccc2sn1CCCc1ccccc1
MIC (Enterococcus faecalis [1]): > 125 µg/mL
MIC (Enterococcus): 0.5 µg/mL (≈ 1.86 µM)
MIC (Staphylococcus aureus [2]): 3.9 µg/mL (≈ 14.5 µM)
MIC (Staphylococcus aureus [3]): 3.9 µg/mL (≈ 14.5 µM)
MIC (Staphylococcus aureus [4]): 2 µg/mL (≈ 7.42 µM)
MIC (Staphylococcus aureus [5]): 2 µg/mL (≈ 7.42 µM)
MIC (Staphylococcus aureus [6]): 2 µg/mL (≈ 7.42 µM)
MIC (Listeria monocytogenes): 2 µg/mL (≈ 7.42 µM)
MIC (Staphylococcus aureus [7]): 2 µg/mL (≈ 7.42 µM)
MIC (Staphylococcus aureus [8]): 3.9 µg/mL (≈ 14.5 µM)
MIC (Staphylococcus aureus [9]): 2 µg/mL (≈ 7.42 µM)
MIC (Staphylococcus aureus [10]): 2 µg/mL (≈ 7.42 µM)
MIC (Staphylococcus aureus [11]): 2 µg/mL (≈ 7.42 µM)
MIC (Staphylococcus aureus [12]): 3.9 µg/mL (≈ 14.5 µM)
MIC (Staphylococcus aureus [13]): 2 µg/mL (≈ 7.42 µM)
MIC (Staphylococcus aureus [14]): 2 µg/mL (≈ 7.42 µM)
MIC (Enterococcus faecium): 15.6 µg/mL (≈ 57.9 µM)
MIC (Staphylococcus aureus [15]): 2 µg/mL (≈ 7.42 µM)
MIC (Staphylococcus aureus [16]): 2 µg/mL (≈ 7.42 µM)
MIC (Staphylococcus aureus [17]): 0.5 µg/mL (≈ 1.86 µM)
MIC (Staphylococcus aureus [18]): ≤ 0.25 µg/mL
MIC (Staphylococcus aureus [19]): 2 µg/mL (≈ 7.42 µM)
MIC (Staphylococcus aureus [20]): 2 µg/mL (≈ 7.42 µM)
MIC (Staphylococcus aureus [21]): 2 µg/mL (≈ 7.42 µM)
MIC (Staphylococcus aureus [22]): 3.9 µg/mL (≈ 14.5 µM)
MIC (Staphylococcus aureus [23]): 3.9 µg/mL (≈ 14.5 µM)
MIC (Staphylococcus aureus [24]): 3.9 µg/mL (≈ 14.5 µM)
MIC (Staphylococcus aureus [25]): 2 µg/mL (≈ 7.42 µM)
MIC [26]: 2 µg/mL (≈ 7.42 µM)
MIC (Staphylococcus aureus [27]): 2 µg/mL (≈ 7.42 µM)
MIC (Staphylococcus aureus [28]): 2 µg/mL (≈ 7.42 µM)
MIC (Staphylococcus aureus [29]): 1 µg/mL (≈ 3.71 µM)
MIC (Enterococcus faecalis [30]): 15.6 µg/mL (≈ 57.9 µM)
MIC (Staphylococcus aureus [31]): 0.5 µg/mL (≈ 1.86 µM)
MIC [32]: 3.9 µg/mL (≈ 14.5 µM)

CC(C)Cn1sc2ccccc2c1=O
MIC (Enterococcus faecalis [1]): 15.6 µg/mL (≈ 75.3 µM)
MIC (Enterococcus): 3.9 µg/mL (≈ 18.8 µM)
MIC (Staphylococcus aureus [2]): 7.8 µg/mL (≈ 37.6 µM)
MIC (Staphylococcus aureus [3]): 7.8 µg/mL (≈ 37.6 µM)
MIC (Staphylococcus aureus [4]): 7.8 µg/mL (≈ 37.6 µM)
MIC (Staphylococcus aureus [5]): 7.8 µg/mL (≈ 37.6 µM)
MIC (Staphylococcus aureus [6]): 7.8 µg/mL (≈ 37.6 µM)
MIC (Listeria monocytogenes): > 125 µg/mL
MIC (Staphylococcus aureus [7]): 15.6 µg/mL (≈ 75.3 µM)
MIC (Staphylococcus aureus [8]): 7.8 µg/mL (≈ 37.6 µM)
MIC (Staphylococcus aureus [9]): 7.8 µg/mL (≈ 37.6 µM)
MIC (Staphylococcus aureus [10]): 7.8 µg/mL (≈ 37.6 µM)
MIC (Staphylococcus aureus [11]): 15.6 µg/mL (≈ 75.3 µM)
MIC (Staphylococcus aureus [12]): 7.8 µg/mL (≈ 37.6 µM)
MIC (Staphylococcus aureus [13]): 7.8 µg/mL (≈ 37.6 µM)
MIC (Staphylococcus aureus [14]): 7.8 µg/mL (≈ 37.6 µM)
MIC (Enterococcus faecium): 7.8 µg/mL (≈ 37.6 µM)
MIC (Staphylococcus aureus [15]): 7.8 µg/mL (≈ 37.6 µM)
MIC (Staphylococcus aureus [16]): 7.8 µg/mL (≈ 37.6 µM)
MIC (Staphylococcus aureus [17]): 3.9 µg/mL (≈ 18.8 µM)
MIC (Staphylococcus aureus [18]): 2 µg/mL (≈ 9.65 µM)
MIC (Staphylococcus aureus [19]): 7.8 µg/mL (≈ 37.6 µM)
MIC (Staphylococcus aureus [20]): 7.8 µg/mL (≈ 37.6 µM)
MIC (Staphylococcus aureus [21]): 7.8 µg/mL (≈ 37.6 µM)
MIC (Staphylococcus aureus [22]): 7.8 µg/mL (≈ 37.6 µM)
MIC (Staphylococcus aureus [23]): 7.8 µg/mL (≈ 37.6 µM)
MIC (Staphylococcus aureus [24]): 7.8 µg/mL (≈ 37.6 µM)
MIC (Staphylococcus aureus [25]): 7.8 µg/mL (≈ 37.6 µM)
MIC [26]: 7.8 µg/mL (≈ 37.6 µM)
MIC (Staphylococcus aureus [27]): 125 µg/mL (≈ 603 µM)
MIC (Staphylococcus aureus [28]): 7.8 µg/mL (≈ 37.6 µM)
MIC (Staphylococcus aureus [29]): > 125 µg/mL
MIC (Enterococcus faecalis [30]): 7.8 µg/mL (≈ 37.6 µM)
MIC (Staphylococcus aureus [31]): 7.8 µg/mL (≈ 37.6 µM)
MIC [32]: 3.9 µg/mL (≈ 18.8 µM)

CC(C)CCn1c(=O)c2ccccc2[s+]1[O-] (stereo not given)
MIC (Enterococcus faecalis [1]): > 125 µg/mL
MIC (Enterococcus): > 125 µg/mL
MIC (Staphylococcus aureus [2]): > 125 µg/mL
MIC (Staphylococcus aureus [3]): > 125 µg/mL
MIC (Staphylococcus aureus [4]): > 125 µg/mL
MIC (Staphylococcus aureus [5]): > 125 µg/mL
MIC (Staphylococcus aureus [6]): > 125 µg/mL
MIC (Listeria monocytogenes): > 125 µg/mL
MIC (Staphylococcus aureus [7]): > 125 µg/mL
MIC (Staphylococcus aureus [8]): > 125 µg/mL
MIC (Staphylococcus aureus [9]): > 125 µg/mL
MIC (Staphylococcus aureus [10]): > 125 µg/mL
MIC (Staphylococcus aureus [11]): > 125 µg/mL
MIC (Staphylococcus aureus [12]): > 125 µg/mL
MIC (Staphylococcus aureus [13]): > 125 µg/mL
MIC (Staphylococcus aureus [14]): > 125 µg/mL
MIC (Enterococcus faecium): > 125 µg/mL
MIC (Staphylococcus aureus [15]): > 125 µg/mL
MIC (Staphylococcus aureus [16]): > 125 µg/mL
MIC (Staphylococcus aureus [17]): > 125 µg/mL
MIC (Staphylococcus aureus [18]): > 125 µg/mL
MIC (Staphylococcus aureus [19]): > 125 µg/mL
MIC (Staphylococcus aureus [20]): > 125 µg/mL
MIC (Staphylococcus aureus [21]): > 125 µg/mL
MIC (Staphylococcus aureus [22]): > 125 µg/mL
MIC (Staphylococcus aureus [23]): > 125 µg/mL
MIC (Staphylococcus aureus [24]): > 125 µg/mL
MIC (Staphylococcus aureus [25]): > 125 µg/mL
MIC [26]: > 125 µg/mL
MIC (Staphylococcus aureus [27]): > 125 µg/mL
MIC (Staphylococcus aureus [28]): > 125 µg/mL
MIC (Staphylococcus aureus [29]): > 125 µg/mL
MIC (Enterococcus faecalis [30]): > 125 µg/mL
MIC (Staphylococcus aureus [31]): > 125 µg/mL
MIC [32]: > 125 µg/mL
